In ChEMBL document CHEMBL1124270, “Quinolone antibacterial agents. Synthesis and structure-activity relationships of 8-substituted quinoline-3-carboxylic acids and 1,8-naphthyridine-3-carboxylic acids” (1988) one finds MIC, DNA cleavage conc (gyrase) and ED50 data, which are given here for 7 compounds.

For orientation: MIC means the lowest concentration found to suppress growth. A high value points to a need for much substance.

Holding throughout (assay type): functional
One experiment relates to Streptococcus pyogenes. The experiment is described as follows: Minimum inhibitory concentration against Streptococcus pyogenes C203 in vitro.
For another experiment, the system named is Providencia rettgeri. In words: Minimum inhibitory concentration against Providencia rettgeri H1771 in vitro.
Experiment [1] deals with Escherichia coli. The experiment is described as follows: Minimum inhibitory concentration against Escherichia coli H560 in vitro.
Experiment [2] relates to Escherichia coli. The experiment is described as follows: Minimum concentration needed to produce linear DNA at an intensity relative to oxolinic at 10 ug/mL in Escherichia coli H560 in vitro. Summed up:
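DNA gyrase cleavage test, run as previously described: end point is the lowest drug level (µg/mL) that yields linear DNA at a band intensity matching oxolinic acid at 10 µg/mL. Values come from duplicate or triplicate experiments and are stated as accurate to ±50%.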

The test system of a further experiment is Klebsiella pneumoniae. The experiment is described as follows: Minimum inhibitory concentration against Klebsiella pneumoniae MGH-2 in vitro.
In a further experiment the test system is Pseudomonas aeruginosa. The experiment is described as follows: Minimum inhibitory concentration against Pseudomonas aeruginosa UI-18 in vitro.
Another experiment has as its system Enterobacter cloacae. In words: Minimum inhibitory concentration against Enterobacter cloacae HA 2646 in vitro.
For experiment [3], the system named is Staphylococcus aureus. In words: Minimum inhibitory concentration against Staphylococcus aureus UC-76 in vitro.
Experiment [4] deals with Staphylococcus aureus. In words: Minimum inhibitory concentration against Staphylococcus aureus H228 in vitro.
The subject of another experiment is Streptococcus pneumoniae. In words: Minimum inhibitory concentration against Streptococcus pneumoniae SV-1 in vitro.
In a further experiment the test system is Enterococcus faecalis. The experiment is described as follows: Minimum inhibitory concentration against Streptococcus faecalis MGH-2 in vitro.
The subject of experiment [5] is Escherichia coli. The experiment is described as follows: Minimum inhibitory concentration against Escherichia coli vogel in vitro.
Another experiment relates to Mus musculus. In words: In vivo potency against Escherichia coli vogel using mouse protection assay when given perorally. The note with it: po, read-out: PD50.

Each structure is given as a SMILES string. Converted amounts (≈) assume the structure as drawn.

Take `CNCC1CCN(c2c(F)cc3c(=O)c(C(=O)O)cn4c3c2OCC4C)C1` (centres undefined): the MIC against Streptococcus pyogenes is 0.05 µg/mL (≈ 0.133 µM); in the experiment with Providencia rettgeri, 3.1 µg/mL (≈ 8.26 µM); in the experiment on Escherichia coli [1] it was 0.2 µg/mL (≈ 0.533 µM); in the experiment on Klebsiella pneumoniae, 0.4 µg/mL (≈ 1.07 µM); in the experiment with Pseudomonas aeruginosa, 1.6 µg/mL (≈ 4.26 µM); in the experiment with Enterobacter cloacae, 0.4 µg/mL (≈ 1.07 µM). The minimal inhibitory concentration (MIC) with Staphylococcus aureus [3] worked out at 0.025 µg/mL (≈ 0.0666 µM); against Staphylococcus aureus [4] it was 0.4 µg/mL (≈ 1.07 µM); with Streptococcus pneumoniae it was 0.1 µg/mL (≈ 0.266 µM); in the experiment on Enterococcus faecalis it was 0.1 µg/mL (≈ 0.266 µM); in the experiment with Escherichia coli [5], 0.2 µg/mL (≈ 0.533 µM). In the experiment with Escherichia coli [2], this compound registered a DNA cleavage conc (gyrase) of 1 µg/mL.
For `CCNCC1CCN(c2c(F)cc3c(=O)c(C(=O)O)cn(C4CC4)c3c2Cl)C1` (centres undefined), the MIC in the experiment on Streptococcus pyogenes was 0.006 µg/mL (≈ 0.0147 µM); in the experiment on Providencia rettgeri it was 0.2 µg/mL (≈ 0.49 µM); in the experiment with Escherichia coli [1], 0.025 µg/mL (≈ 0.0613 µM); against Klebsiella pneumoniae it was 0.1 µg/mL (≈ 0.245 µM); in the experiment with Pseudomonas aeruginosa, 0.8 µg/mL (≈ 1.96 µM); in the experiment on Enterobacter cloacae it was 0.05 µg/mL (≈ 0.123 µM). The MIC against Staphylococcus aureus [3] was determined as 0.003 µg/mL (≈ 0.00736 µM); in the experiment with Staphylococcus aureus [4], 0.013 µg/mL (≈ 0.0319 µM); against Streptococcus pneumoniae it was 0.003 µg/mL (≈ 0.00736 µM); against Enterococcus faecalis, 0.013 µg/mL (≈ 0.0319 µM); in the experiment with Escherichia coli [5] it was 0.05 µg/mL (≈ 0.123 µM). This compound showed a DNA cleavage conc (gyrase) with Escherichia coli [2] of 0.1 µg/mL.
Regarding `CC1COc2c(N3CCC(CN(C)C)C3)c(F)cc3c(=O)c(C(=O)O)cn1c23.Cl` (centres undefined), the minimal inhibitory concentration (MIC) in the experiment with Streptococcus pyogenes amounted to 0.05 µg/mL; with Providencia rettgeri, 0.8 µg/mL; against Escherichia coli [1] it was 0.2 µg/mL; against Klebsiella pneumoniae, 0.4 µg/mL; against Pseudomonas aeruginosa it was 3.1 µg/mL; against Enterobacter cloacae it was 0.4 µg/mL. Also, the MIC against Staphylococcus aureus [3] was 0.05 µg/mL; with Staphylococcus aureus [4], 0.2 µg/mL; with Streptococcus pneumoniae, 0.05 µg/mL; in the experiment with Enterococcus faecalis it was 0.4 µg/mL; against Escherichia coli [5] it was 0.2 µg/mL. Further, in the experiment with Escherichia coli [2], the DNA cleavage conc (gyrase) worked out at 1 µg/mL.
For `CCNCC1CCN(c2cc3c(cc2F)c(=O)c(C(=O)O)cn3C2CC2)C1.Cl` (centres undefined), the MIC against Streptococcus pyogenes came out at 0.05 µg/mL; with Providencia rettgeri, 0.8 µg/mL; in the experiment with Escherichia coli [1], 0.05 µg/mL; against Klebsiella pneumoniae, 0.2 µg/mL; in the experiment on Pseudomonas aeruginosa, 1.6 µg/mL; against Enterobacter cloacae, 0.4 µg/mL. The MIC was 0.013 µg/mL in the experiment on Staphylococcus aureus [3]; 0.4 µg/mL against Staphylococcus aureus [4]; 0.2 µg/mL against Streptococcus pneumoniae; 0.2 µg/mL in the experiment with Enterococcus faecalis; 0.2 µg/mL in the experiment with Escherichia coli [5]. In addition, the DNA cleavage conc (gyrase) in the experiment with Escherichia coli [2] is 1 µg/mL. The ED50 in the experiment on Mus musculus was 35 mg/kg.
For the compound `CCNCC1CCN(c2c(F)cc3c(=O)c(C(=O)O)cn(C4CC4)c3c2N)C1.Cl.Cl` (centres undefined), the MIC was determined as 0.2 µg/mL against Streptococcus pyogenes; 1.6 µg/mL with Providencia rettgeri; 0.8 µg/mL with Escherichia coli [1]; 0.8 µg/mL with Klebsiella pneumoniae; 3.1 µg/mL against Pseudomonas aeruginosa; 0.4 µg/mL in the experiment on Enterobacter cloacae. For the same compound, the minimal inhibitory concentration (MIC) in the experiment on Staphylococcus aureus [3] is 0.05 µg/mL; against Staphylococcus aureus [4], 0.8 µg/mL; against Streptococcus pneumoniae, 0.4 µg/mL; in the experiment with Enterococcus faecalis, 0.2 µg/mL; against Escherichia coli [5] it was 0.4 µg/mL. In the experiment with Escherichia coli [2], the DNA cleavage conc (gyrase) came to 2.5 µg/mL.
For the compound `CNCC1CCN(c2c(F)cc3c(=O)c(C(=O)O)cn(C4CC4)c3c2N)C1.Cl` (centres undefined), the MIC against Streptococcus pyogenes is 0.4 µg/mL; with Providencia rettgeri it was 6.3 µg/mL; in the experiment with Escherichia coli [1] it was 1.6 µg/mL; against Klebsiella pneumoniae, 3.1 µg/mL; against Pseudomonas aeruginosa it was 6.3 µg/mL; against Enterobacter cloacae, 3.1 µg/mL. In addition, the MIC with Staphylococcus aureus [3] is 0.2 µg/mL; in the experiment on Staphylococcus aureus [4], 1.6 µg/mL; in the experiment on Streptococcus pneumoniae, 1.6 µg/mL; in the experiment on Enterococcus faecalis, 1.6 µg/mL; against Escherichia coli [5], 0.8 µg/mL. In addition, the DNA cleavage conc (gyrase) in the experiment on Escherichia coli [2] worked out at 5 µg/mL.
For the compound `CCNCC1CCN(c2c(F)cc3c(=O)c(C(=O)O)cn(C4CC4)c3c2[N+](=O)[O-])C1.Cl` (centres undefined), the MIC came to 0.2 µg/mL in the experiment on Streptococcus pyogenes; 1.6 µg/mL against Providencia rettgeri; 0.4 µg/mL with Escherichia coli [1]; 0.8 µg/mL with Klebsiella pneumoniae; 6.3 µg/mL with Pseudomonas aeruginosa; 0.4 µg/mL against Enterobacter cloacae. In addition, the MIC in the experiment with Staphylococcus aureus [3] was determined as 0.1 µg/mL; against Staphylococcus aureus [4], 0.4 µg/mL; with Streptococcus pneumoniae, 0.1 µg/mL; against Enterococcus faecalis, 0.4 µg/mL; in the experiment with Escherichia coli [5] it was 0.4 µg/mL.
